Columns and labels:
Ssc1 [1] = test: Single-turnover basal ATPase assay, Ssc1; type: biochemical, S. cerevisiae; settings: 25°C, buffer A, versus wild type
Ssc1 [2] = test: ATP-induced substrate release by fluorescence anisotropy, Ssc1; type: biochemical, S. cerevisiae; settings: 2.5 mM ATP, 5 μM Ssc1[F-P5], anisotropy decrease up to 5 min
Hsp60 = Hsp60 precursor accumulation assay; type: cell-based, S. cerevisiae; settings: shift to 37°C for 2 h, immunoblot; Figure 6B
Procedure, shortened: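 Yeast strains were grown in YPD at 28°C to early log phase, then shifted to 37°C for 2 h. Cells equivalent to 2 OD A600 were taken before and after the shift and lysed in 0.1 N NaOH. Whole-cell extracts were run on SDS–PAGE and immunoblotted for Hsp60 to detect its precursor (p) and mature (m) forms.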

Tim44 = test: Coimmunoprecipitation of Ssc1 with Tim44; type: binding, S. cerevisiae; settings: mitochondrial lysates, anti-Ssc1, presence or absence of 1 mM ATP; Figure 6A
yeast cells = test: Growth phenotype; type: cell-based, S. cerevisiae; settings: minimal medium or 5-FOA medium, serial dilutions
Cytb2(47)-DHFR = test: In vitro import kinetics of Cytb2; type: biochemical, S. cerevisiae; settings: isolated mitochondria, 37°C preincubation; Figure 6, C and D
Procedure, shortened: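 Saturating purified precursor plus 8 mM each ATP and NADH added. Time points stopped with valinomycin, then proteinase K (quenched with PMSF). Anti-DHFR immunoblot; intermediate form plotted over time, maximum wild-type import set as 100%.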

Ssc1 [3] = test: Limited proteolytic cleavage by trypsin; type: biochemical, S. cerevisiae; settings: 1:100 (wt/wt) trypsin, 25°C, SDS-PAGE
[4] = tested on: fluorescein-labeled P5 peptide (F-P5); test: Fluorescence anisotropy equilibrium binding of F-P5 peptide to Ssc1 proteins; settings: F-P5, versus wild type
mitochondrial mass = test: Mitochondrial mass estimation by 10-N-nonyl acridine orange flow cytometry; type: cell-based, S. cerevisiae; settings: in comparison to wild type; Figure 6E
Procedure, shortened: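 Per strain, cells equal to 0.2 OD at A600 were stained with 10-N-nonyl acridine orange, a cardiolipin-binding dye, and analysed by flow cytometry to estimate total mitochondrial mass.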

B1: E467A (protein)
chain: QSTKVQGSVIGIDLGTTNSAVAIMEGKVPKIIENAEGSRTTPSVVAFTKEGERLVGIPAKRQAVVNPENTLFATKRLIGRRFEDAEVQRDIKQVPYKIVKHSNGDAWVEARGQTYSPAQIGGFVLNKMKETAEAYLGKPVKNAVVTVPAYFNDSQRQATKDAGQIVGLNVLRVVNEPTAAALAYGLEKSDSKVVAVFDLGGGTFDISILDIDNGVFEVKSTNGDTHLGGEDFDIYLLREIVSRFKTETGIDLENDRMAIQRIREAAEKAKIELSSTVSTEINLPFITADASGPKHINMKFSRAQFETLTAPLVKRTVDPVKKALKDAGLSTSDISEVLLVGGMSRMPKVVETVKSLFGKDPSKAVNPDEAVAIGAAVQGAVLSGEVTDVLLLDVTPLSLGIETLGGVFTRLIPRNTTIPTKKSQIFSTAAAGQTSVEIRVFQGARELVRDNKLIGNFTLAGIPPAPKGVPQIEVTFDIDADGIINVSARDKATNKDSSITVAGSSGLSENEIEQMVNDAEKFKSQDEARKQAIETANKADQLANDTENSLKEFEGKVDKAEAQKVRDQITSLKELVARVQGGEEVNAEELKTKTEELQTSSMKLFEQLYKNDSNNNNNNNGNNAESGETKQ
- fold increase in basal ATPase activity (Ssc1 [1]): 4.85 fold
- substrate (peptide) release upon ATP addition (Ssc1 [2]): ~38%
- Hsp60 precursor accumulation, in words (Hsp60): significant levels of Hsp60 precursor form as compared with wild type
- interaction with Tim44, in words (Tim44): interacted negligibly with Tim44 even in the absence of ATP
- growth phenotype, in words (yeast cells): viable at 30 °C but displayed temperature sensitivity at 34 and 37 °C
- rate of precursor translocation into mitochondria, in words (Cytb2(47)-DHFR): impairment in translocation rate
- trypsin cleavage pattern, in words (Ssc1 [3]): the 30-kDa bands were very unstable and rapidly degraded further into smaller-sized fragments
- fold reduced affinity for the substrate vs wild type [4]: ~8.6 fold
- reduction in mitochondrial mass (mitochondrial mass): 30%

Reference: publication PMC4091826 (Molecular Biology of the Cell, 2014)
